From PubChem BioAssay
Results filed as inconclusive are left out.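 The calls were made as follows, unless noted: active = RAM network inhibition above 8.4% in each of two replicates, 3 SD over the compound average; inconclusive = above 8.4% inhibition in only one replicate; inactive = 8.4% inhibition or less in each replicate.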

What was measured:
[1] = OD615 S. cerevisiae growth inhibition, permissive medium, pilot counter-assay, permissive growth control for S. cerevisiae lifespan shortening project (AID 705;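 active = growth inhibition above 25% in both replicates, a cutoff set 3 SD above the mean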); details: OD615, 24 h, at 10 µM, stronger effect = higher value
Procedure, shortened: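 System: S. cerevisiae with engineered DeaD lifespan system / Measured by: absorbance (optical density) at 615 nm / Read-out: reduction in yeast growth (OD615) / Times: 4 h cell pre-growth, 24 h exposure at 30 °C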

[2] = Restrictive medium S. cerevisiae growth inhibition, OD615, pilot screen of yeast lifespan reduction project, restrictive growth control (AID 706;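 active = growth inhibition above a set limit, 3 SD over mean compound inhibition, in both replicates, cut at about 43% in these data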;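 also: modified DeaD lifespan yeast strain shifted to restrictive glucose medium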); details: OD615, 48 h, at 10 µM, stronger effect = higher value
Procedure, shortened: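 System: Engineered S. cerevisiae DeaD strain | Buffer or medium: Glucose-based CSMM-D restrictive medium | Schedule: 4 h pre-incubation, 48 h exposure at 30 °C | Technique: Optical density at 615 nm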

[3] = viability gain of MRP-1-high H69AR cells under doxorubicin, pilot screen, MRP-1 activator project, CellTiter-Glo, duplicate (AID 807;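 active = viability increase at or above a cutoff of the median across tested compounds plus 3 SD, cut at about 8.5% in these data, passing the limit was not always enough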;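 also: compound pretreatment 18-22 h then 72 h combined with doxorubicin; 0% = doxorubicin alone and 100% = vehicle without doxorubicin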); details: H69AR viability with doxorubicin, CellTiter-Glo luminescence; at 10 µM; stronger effect = higher value
[4] = growth suppression of beta-catenin knockout HCT116, pilot screen, human colon tumor cells (AID 823;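 active = cell viability at or below a set limit in both duplicate runs, the limit being the all-compound median minus 4 SD, cut at about 23% in these data, passing the limit was not always enough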;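 also: 0% = wells killed by 20 µM Hyamine and 100% = untreated DMSO cell wells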); details: CellTiter-Glo, 60 h, at 10 µM, stronger effect = lower value
[5] = growth suppression of PTEN-deleted HCT116, pilot screen, cell-based, HCT116 clonal line, CellTiter-Glo (AID 824;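 active = viability at or below 27.92% in each of two runs, the all-compound median minus 4 SD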;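 also: 0% = 20 µM Hyamine control and 100% = vehicle cell control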); details: 60 h, at 10 µM, stronger effect = lower value
[6] = inhibitors of the yeast RAM network, pilot screen, dse1pr::URA3 reporter, 5-FOA selection (AID 869;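 active = inhibition over a set limit, the all-compound mean plus 3 SD, in both replicate runs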;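 also: 0% = DMSO wells with no growth and 100% = 10 µM 1-NA-PP1 with full growth; RAM network block rescues cells from 5-FOA so hits raise OD615 growth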); details: S. cerevisiae dse1pr::URA3 5-FOA growth, OD615, 2 d; at 10 µM; stronger effect = higher value; strain carries analog-sensitive mutant Cbk1 kinase
[7] = RAM signaling pathway blockade in yeast – S. cerevisiae, Pdr1DBD-CYC8 efflux-inhibited sensitized strain, primary screen (AID 1298);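 also: 0% = DMSO untreated cells without growth and 100% = 10 µM 1-NA-PP1 full growth; higher means more yeast growth rescued from 5-FOA killing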; details: S. cerevisiae cbk1-as DSE1-URA3 strain, 5-FOA growth OD615, 2 d; at 50 µM; stronger effect = higher value

COC(=O)COC(=O)c1ccc(Oc2nc(OC)nc(N(C)C)n2)cc1
inactive: growth inhibition [1] -10.3% | growth inhibition [2] -13.7% | viability increase [3] 0.83% | viability [4] 103% | viability [5] 104% | inhibition [6] 1.35% | RAM network inhibition [7] 2.76%

O=C(Cn1ncc2c(=O)oc3ccccc3c21)N1CCCN(Cc2ccccc2F)C1
inactive: growth inhibition [1] -3.74% | growth inhibition [2] 2.98% | viability increase [3] -3.74% | viability [4] 101% | viability [5] 94.1% | inhibition [6] 1.55% | RAM network inhibition [7] 1.79%

CCCCc1ccc(NC(=O)OC)cc1
inactive: growth inhibition [1] 1.49% | growth inhibition [2] 10.8% | viability increase [3] 3.48% | viability [4] 104% | viability [5] 90.6% | inhibition [6] 2.21% | RAM network inhibition [7] -2%

O=C(Cn1c(=O)n(-c2ccccc2)c(=O)n1CC(=O)N1CCCCC1)N1CCCCC1
inactive: growth inhibition [1] -8.76% | growth inhibition [2] -2.77% | viability increase [3] -0.69% | viability [4] 107% | viability [5] 96.4% | inhibition [6] 0.495% | RAM network inhibition [7] 0.57%

Cc1cc(C)n2nc(S(=O)(=O)NC3CCCCC3)nc2n1
inactive: growth inhibition [1] -7.41% | growth inhibition [2] -7.9% | viability increase [3] -0.66% | viability [4] 103% | viability [5] 98.5% | inhibition [6] 1.06% | RAM network inhibition [7] -0.89%

COc1cccc(C(=O)Nc2nnc(-c3cccs3)o2)c1
inactive: growth inhibition [1] -16.4% | growth inhibition [2] -17% | viability increase [3] -4.26% | viability [4] 44.8% | viability [5] 56.3% | inhibition [6] 0.07% | RAM network inhibition [7] 0.16%

COc1ccc(NC(=O)c2nc3nc(C)cc(C(F)F)n3n2)cc1OC
inactive: growth inhibition [1] -10.9% | growth inhibition [2] -6.71% | viability increase [3] 2.09% | viability [4] 108% | viability [5] 102% | inhibition [6] 0.885% | RAM network inhibition [7] 1.05%

CCCCOc1ccc(/C(N)=N/O)cc1
inactive: growth inhibition [1] 7.3% | growth inhibition [2] 0.775% | viability increase [3] -5.85% | viability [4] 93.5% | viability [5] 93.7% | inhibition [6] 0.44% | RAM network inhibition [7] 1.83%

O=C(C1CCCCC1)N1CCN(c2ncccn2)CC1
inactive: growth inhibition [1] -3.77% | growth inhibition [2] -0.05% | viability increase [3] 0.21% | viability [4] 101% | viability [5] 102% | inhibition [6] 1.31% | RAM network inhibition [7] 2.41%

Cc1cccc(-n2c(Cc3cc(=O)[nH]c(=O)[nH]3)nnc2SCC(=O)N2CCCCC2)c1
inactive: growth inhibition [1] 4% | growth inhibition [2] 16.8% | viability increase [3] -0.52% | viability [4] 106% | viability [5] 87.8% | inhibition [6] 3.3% | RAM network inhibition [7] -0.11%

O=C(CN1C(=O)C2C3C=CC(C3)C2C1=O)Nc1ccc2nccnc2c1 (stereo unspecified)
inactive: growth inhibition [1] 7.15% | growth inhibition [2] -1.04% | viability increase [3] -1.76% | viability [4] 105% | viability [5] 95.2% | inhibition [6] 2.29% | RAM network inhibition [7] 0.31%

c1ccc(-c2nnc(SCc3nc4ccccc4[nH]3)n2Cc2ccco2)nc1
inactive: growth inhibition [1] -0.44% | growth inhibition [2] 10.8% | viability increase [3] -1.33% | viability [4] 90.3% | viability [5] 91% | inhibition [6] 0.04% | RAM network inhibition [7] -0.6%

O=C(O)CCCC(=O)N1CCN(c2cccc(Cl)c2)CC1
inactive: growth inhibition [1] -2.97% | growth inhibition [2] -1.71% | viability increase [3] -1.22% | viability [4] 95.2% | viability [5] 86.2% | inhibition [6] 2.33% | RAM network inhibition [7] 4.6%

Cc1cccc(-c2nnc(-c3ccccc3)o2)c1
inactive: growth inhibition [1] -8.19% | growth inhibition [2] -3.2% | viability increase [3] -5.21% | viability [4] 78% | viability [5] 81.7% | inhibition [6] 1.5% | RAM network inhibition [7] 1.78%

CC(=O)c1ccc(NC(=O)C2CCCN2S(=O)(=O)c2ccc(F)cc2)cc1 (stereo unspecified)
inactive: growth inhibition [1] -5.81% | growth inhibition [2] 0.06% | viability increase [3] 0.59% | viability [4] 98.5% | viability [5] 96.2% | inhibition [6] 2.9% | RAM network inhibition [7] 1.64%

CC(C)c1ccc(NC(=O)c2cccnc2)cc1
inactive: growth inhibition [1] -3.85% | growth inhibition [2] -12.2% | viability increase [3] 0.68% | viability [4] 89.4% | viability [5] 94.3% | inhibition [6] 0.32% | RAM network inhibition [7] 2.26%

COc1cccc(C(=O)Nc2ccc3nc(N4CCOCC4)cc(C)c3c2)c1
inactive: growth inhibition [1] -7.63% | growth inhibition [2] 0.38% | viability increase [3] -6.58% | viability [4] 95.7% | viability [5] 85.9% | inhibition [6] 0.845% | RAM network inhibition [7] 2.45%

CCOC(=O)N1CCC(NC(=O)c2ccc3snnc3c2)CC1
inactive: growth inhibition [1] -6.44% | growth inhibition [2] -4.42% | viability increase [3] -3.44% | viability [4] 98.5% | viability [5] 89.7% | inhibition [6] 0.55% | RAM network inhibition [7] 4.29%
